Drawing on ChEMBL document CHEMBL1121573, “2-(Aminomethyl)phenols, a new class of saluretic agents. 1. Effects of nuclear substitution” (J Med Chem, 1980), this text covers Diuretic activity, Duration and MAP for one molecule.

SMILES strings stand for the structures. Where “and” joins values, the source holds several entries; their conditions need not be identical. Identical values can stand only once.

The subject of data set [1] is Canis familiaris. In words: Oral diuretic activity was evaluated by measuring Na+ excretion in dog at 0.312 mg/kg after ip administration. Conditions: in vivo. The data set is classed as ADME, organism-based, Canis lupus familiaris, Urine. Set-up: dose 0.312 mg/kg, route intraperitoneal. The method, boiled down:
(§1)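 Spontaneous urine was pooled with bladder urine collected by catheterization at 6 h. Volume was measured and Na+, K+ and Cl− were determined by standard methods. Values are geometric means.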

The subject of data set [2] is Canis familiaris. In words: Oral diuretic activity was evaluated by measuring Na+ excretion in dog at 0.625 mg/kg after ip administration. It counts as ADME, organism-based, Canis lupus familiaris, Urine. Set-up: dose 0.625 mg/kg, route intraperitoneal. Particulars: in vivo. The method, boiled down:
as §1

The subject of data set [3] is Canis familiaris. In words: Oral diuretic activity was evaluated by measuring Na+ excretion in dog at 2 mg/kg after […]. The data set is classed as ADME, organism-based, Canis lupus familiaris, Urine. Also noted: dose 2 mg/kg. Conditions: in vivo. The method, boiled down:
(§2)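 Dogs; spontaneous urine was pooled with bladder urine drained by catheter at the end of 6 h. Urine volume was measured, and aliquots were assayed for Na+, K+ and Cl− by standard methods. Values are geometric means, expressed as mequiv over 0–6 h.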

Data set [4] has as its system Canis familiaris. In words: Oral diuretic activity was evaluated by measuring K+ excretion in dog at 5 mg/kg after ip administration. Conditions: in vivo. It counts as ADME, organism-based, Canis lupus familiaris, Urine. Also noted: dose 5 mg/kg, route intraperitoneal. In a few lines:
as §1

Data set [5] has as its system Canis familiaris. In words: Oral diuretic activity was evaluated by measuring Na+ excretion in dog at 5 mg/kg after ip administration. It counts as ADME, organism-based, Canis lupus familiaris, Urine. Particulars: in vivo. Set-up: dose 5 mg/kg. In a few lines: as §2
Data set [6] deals with Canis familiaris. In words: Oral diuretic activity was evaluated by measuring K+ excretion in dog at 2 mg/kg after ip administration. The data set is classed as ADME, organism-based, Canis lupus familiaris, Urine. Also noted: dose 2 mg/kg, route intraperitoneal. Particulars: in vivo. In a few lines: as §1
The test system of data set [7] is Canis familiaris. In words: Oral diuretic activity was evaluated by measuring K+ excretion in dog at 0.312 mg/kg after ip administration. The data set is classed as ADME, organism-based, Canis lupus familiaris, Urine. Also noted: dose 0.312 mg/kg, route intraperitoneal. Conditions: in vivo.
The subject of data set [8] is Canis familiaris. Description: Oral diuretic activity was evaluated by measuring K+ excretion in dog at 0.625 mg/kg after […]. It counts as ADME, organism-based, Canis lupus familiaris, Urine. Also noted: dose 0.625 mg/kg. Particulars: in vivo. The method, boiled down: as §1
Data set [9] concerns Rattus norvegicus. In words: Compound administered orally was evaluated for salidiuretic activity measured as sodium ion excretion in Rat. The data set is classed as ADME, organism-based, Urine. Particulars: in vivo, po. The method, boiled down: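 Female Charles-River rats (150–170 g), overnight on sugar diet with water ad libitum. Compound dissolved in DMF, diluted with water containing Tween 80 (final 4% DMF), given po in 5.0 mL; concurrent vehicle placebo. Three rats per metabolism cage; 0–5 h urine analysed for Na+, K+, Cl-. Values: mequiv × 100 per cage, geometric means of three cages per dose; scored 0–6 by Na+.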

The test system of data set [10] is Canis familiaris. Description: Oral diuretic activity was evaluated by measuring Cl- excretion in dog at 5 mg/kg after ip administration. The data set is classed as ADME, organism-based, Canis lupus familiaris, Urine. Set-up: dose 5 mg/kg, route intraperitoneal. Conditions: in vivo.
The test system of data set [11] is Canis familiaris. Description: Compound administered intravenously was evaluated for salidiuretic activity measured as sodium ion excretion in Dog. It counts as ADME, organism-based, Canis lupus familiaris, Urine. Set-up: unit not given beside the values. Conditions: in vivo, iv. The method, boiled down:
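Conditioned female mongrel dogs, postabsorptive, water-loaded (500 mL po) 1 h before sodium pentobarbital anesthesia (30 mg/kg iv). Bladder catheter; creatinine 4 g sc; phosphate–mannitol buffer pH 7.4 infused (3.0 mL/min) throughout. […] Urine Na+ measured; response scored 0–6.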

Data set [12] deals with Rattus norvegicus. In words: Oral diuretic activity was evaluated by measuring Cl- excretion in Rat at 27 mg/kg after ip administration. It counts as ADME, organism-based, Urine. Set-up: dose 27 mg/kg, route intraperitoneal. Particulars: in vivo.
Data set [13] relates to Rattus norvegicus. Description: Oral diuretic activity was evaluated by measuring Cl- excretion in Rat at 3 mg/kg after ip administration. It counts as ADME, organism-based, Urine. Set-up: dose 3 mg/kg, route intraperitoneal. Conditions: in vivo.
Data set [14] concerns Rattus norvegicus. In words: Oral diuretic activity was evaluated by measuring Cl- excretion in Rat at 81 mg/kg after ip administration. It counts as ADME, organism-based, Urine. Set-up: dose 81 mg/kg, route intraperitoneal. Particulars: in vivo.
In data set [15] the test system is Canis familiaris. Description: Oral diuretic activity was evaluated by measuring Cl- excretion in dog at 0.312 mg/kg after ip administration. The data set is classed as ADME, organism-based, Canis lupus familiaris, Urine. Set-up: dose 0.312 mg/kg, route intraperitoneal. Particulars: in vivo.
The test system of data set [16] is Canis familiaris. In words: Oral diuretic activity was evaluated by measuring Cl- excretion in dog at 0.625 mg/kg after ip administration. The data set is classed as ADME, organism-based, Canis lupus familiaris, Urine. Also noted: dose 0.625 mg/kg, route intraperitoneal. Particulars: in vivo.
The subject of data set [17] is Canis familiaris. Description: Oral diuretic activity was evaluated by measuring Cl- excretion in dog at 2 mg/kg after ip administration. Particulars: in vivo. Set-up: dose 2 mg/kg, route intraperitoneal. The data set is classed as ADME, organism-based, Canis lupus familiaris, Urine.
For data set [18], the species on record is Rattus norvegicus. Description: Time taken for the decrease in arterial pressure was measured. It counts as functional, Artery.
The test system of data set [19] is Rattus norvegicus. In words: Maximum fall in mean arterial blood pressure was measured in SH rats when compound was administered at 0.078 mg/kg perorally. The data set is classed as functional. Conditions: route oral.
Data set [20] deals with Rattus norvegicus. Description: Maximum fall in mean arterial blood pressure was measured in SH rats when compound was administered at 0.312 mg/kg perorally. It counts as functional. Particulars: route oral.
The subject of data set [21] is Rattus norvegicus. Description: Maximum fall in mean arterial blood pressure was measured in SH rats when compound was administered at […] mg/kg perorally. The data set is classed as functional. Conditions: route oral.
The subject of data set [22] is Rattus norvegicus. Description: Oral diuretic activity was evaluated by measuring K+ excretion in Rat at 3 mg/kg after po administration. Conditions: in vivo.

On to `CC(C)(C)c1cc(I)c(O)c(CN)c1.Cl`, for which the Diuretic activity stood at 13.76 in [1]; 22.3 in [2]; 44.9 in data set [3]; 9.9 in data set [4]; 56.8 in [5]; 9.3 in [6]. Also, the Diuretic activity in data set [7] turned out to be 4.34; in data set [8], 5.1; in [9], 6; in [10], 69.6; in [11], 6; in data set [12], 4.35. The Diuretic activity in [13] is 2.11; in data set [14], 4.89; in [15], 19.28; in data set [16], 30.3; in data set [17] it was 57; in data set [22], 0.51. Further, the Duration in data set [18] is 18 h and >24 h. Moreover, the values for the MAP in data set [19], in [20] and in data set [21] were 16 mmHg, 26 mmHg and 38 mmHg, respectively.
